Some results are limits rather than exact numbers.

In ChEMBL document CHEMBL1123363, “(5-Amino-1,3-dimethyl-1H-pyrazol-4-yl)(2-fluorophenyl)methanones . A series of novel potential antipsychotic agents” (J Med Chem, 1986) one finds IC50, Control and ED50 data, which are given here for two molecules.

The target in assay [1] is T1, Adrenergic receptor alpha-1 (Rattus norvegicus, UniProt P15823+P23944+P43140).
T1 sequence (P15823 whole entry): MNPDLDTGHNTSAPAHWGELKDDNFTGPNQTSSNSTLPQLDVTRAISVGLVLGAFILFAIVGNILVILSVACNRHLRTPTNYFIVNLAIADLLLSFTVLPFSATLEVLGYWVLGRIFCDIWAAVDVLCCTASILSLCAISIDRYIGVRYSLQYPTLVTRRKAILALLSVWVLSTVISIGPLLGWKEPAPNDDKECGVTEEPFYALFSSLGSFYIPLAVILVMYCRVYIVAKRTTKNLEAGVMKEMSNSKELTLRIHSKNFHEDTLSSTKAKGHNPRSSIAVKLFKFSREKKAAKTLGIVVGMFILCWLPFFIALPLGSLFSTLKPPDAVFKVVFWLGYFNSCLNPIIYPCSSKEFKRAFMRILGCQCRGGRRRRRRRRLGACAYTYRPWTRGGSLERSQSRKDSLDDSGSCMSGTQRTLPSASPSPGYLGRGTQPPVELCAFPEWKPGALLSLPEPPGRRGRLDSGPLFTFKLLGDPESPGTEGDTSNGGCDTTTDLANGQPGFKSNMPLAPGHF
T1 sequence (P23944 whole entry): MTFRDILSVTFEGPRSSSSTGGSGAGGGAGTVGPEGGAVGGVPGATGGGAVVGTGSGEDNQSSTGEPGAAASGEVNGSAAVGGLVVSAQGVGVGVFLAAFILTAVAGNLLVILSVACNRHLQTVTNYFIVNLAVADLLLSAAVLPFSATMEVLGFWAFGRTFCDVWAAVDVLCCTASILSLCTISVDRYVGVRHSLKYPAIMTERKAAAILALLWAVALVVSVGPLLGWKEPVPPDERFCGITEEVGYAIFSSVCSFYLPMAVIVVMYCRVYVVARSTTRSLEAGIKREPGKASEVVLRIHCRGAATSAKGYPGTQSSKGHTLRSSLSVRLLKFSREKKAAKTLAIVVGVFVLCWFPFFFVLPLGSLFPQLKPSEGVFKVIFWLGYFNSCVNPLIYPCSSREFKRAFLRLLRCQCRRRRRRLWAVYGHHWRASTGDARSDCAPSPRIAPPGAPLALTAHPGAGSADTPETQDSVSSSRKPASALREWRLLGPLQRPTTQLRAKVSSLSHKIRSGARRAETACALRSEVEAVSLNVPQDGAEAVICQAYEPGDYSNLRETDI
T1 sequence (P43140 whole entry): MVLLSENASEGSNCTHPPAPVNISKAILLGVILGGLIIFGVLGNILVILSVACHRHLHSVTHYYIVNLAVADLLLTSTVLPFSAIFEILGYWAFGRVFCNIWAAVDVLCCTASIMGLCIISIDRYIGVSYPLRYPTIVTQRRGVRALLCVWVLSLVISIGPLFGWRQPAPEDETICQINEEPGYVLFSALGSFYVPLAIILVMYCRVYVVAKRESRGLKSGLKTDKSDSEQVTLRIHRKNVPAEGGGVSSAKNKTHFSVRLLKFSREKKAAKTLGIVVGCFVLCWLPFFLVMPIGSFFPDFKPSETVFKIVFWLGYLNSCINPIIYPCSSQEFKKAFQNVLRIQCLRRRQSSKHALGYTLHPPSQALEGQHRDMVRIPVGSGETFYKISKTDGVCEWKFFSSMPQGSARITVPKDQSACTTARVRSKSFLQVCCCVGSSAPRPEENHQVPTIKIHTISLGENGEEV
Put plainly: Binding affinity against lpha-1 adrenergic receptor using [3H]- WB-4101. The class given is protein assay. In outline: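 α1-Adrenergic binding in rat frontal cerebral cortex membranes (male Long-Evans, 150–250 g) with [3H]WB4101 at 0.5 nM final. (-)-Norepinephrine at 100 μM final was the reference standard. IC50 from four or five concentrations by nonlinear curve fitting.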

The target of assay [2] is Dopamine receptor. Put plainly: Binding affinity against dopamine receptor using [3H]- haloperidol in rat brain. The class given is tissue-based. In outline:
(§1)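 Nonspecific binding defined with (+)-butaclamol at 0.1 μM final. IC50 fitted by nonlinear curve fit from four or five concentrations in triplicate.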

For assay [3], the system named is Rattus norvegicus. Description: Compound was tested for its antagonized affect on the accumulation of the brain dopamine induced by butyrolactone (GBL) at 25 mg/kg after intraperitoneal administration. The class given is functional. Also on record: scale not given: the % may be the effect or the level left. Put shortly:
(§2)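 Rats received test compound ip 30 min before γ-butyrolactone (750 mg/kg ip) and were killed 1 h after GBL. Dopamine in brain minus brain stem and cerebellum (four to six rats) was measured spectrofluorometrically and expressed as % of the GBL-treated group.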

Assay [4] has as its target T2, Serotonin 1 (5-HT1) receptor (Rattus norvegicus, UniProt P28564+P30940+P19327+P28565). Put plainly: Binding affinity against the serotonin-1 receptor using [3H]- 5-HT. It is filed as protein assay. In outline:
(§3)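 Serotonin-1 binding in rat cortex membranes (male Long-Evans, 150–250 g) with [3H]-5-HT at 2.0 nM final. (+)-Butaclamol at 1 μM final was the reference. IC50 from four or five concentrations by nonlinear curve fit.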

Assay [5] has as its target Beta-1 adrenergic receptor (Rattus norvegicus, UniProt P18090). Put plainly: Binding affinity against beta-1 adrenergic receptor in rat brain using [3H]DHA. The class given is tissue-based. Put shortly:
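β1 sites in rat cerebral cortex membranes (male Long-Evans, 150–250 g) with [3H]dihydroalprenolol at 0.5 nM final. (-)-Alprenolol at 1 μM final defined the reference. IC50 from four or five concentrations by nonlinear curve fit.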

The target of assay [6] is Beta-2 adrenergic receptor (Rattus norvegicus, UniProt P10608). Put plainly: Binding affinity against beta-2 adrenergic receptor in rat brain using [3H]DHA. The class given is tissue-based. In outline:
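β2 binding on rat cerebellum membranes (male Long–Evans rats, 150–250 g) with [3H]dihydroalprenolol, 0.5 nM final. Nonspecific binding defined with (-)-alprenolol, 1 μM final. IC50 from four or five concentrations by nonlinear curve fit.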

The target in assay [7] is T3, Dopamine receptor (Rattus norvegicus) (UniProt P25115+P19020+P30729+P18901+P61169). Put plainly: Compound was tested for its effect on Dopamine turnover in rat at dose of 10+/-250 mg/kg. The class given is functional, organism-based. The conditions noted are these: in the assay text read “64+/-250 mg/kg” for “10+/-250 mg/kg”. In outline:
(§4)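 Male Long-Evans rats were given vehicle or agent ip 30 min before α-methyl-p-tyrosine (250 mg/kg) and killed 4 h after it. Brain NE and DA were isolated on Sephadex G-10 and measured spectrofluorometrically. Values are percent of vehicle-treated, with at least five determinations per value.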

The target in assay [8] is Dopamine receptor. Put plainly: Binding affinity against dopamine receptor in rat striatal membrane using [3H]haloperidol. It is filed as cell membranes, Striatum. Put shortly: as §1
In assay [9] the target is T3, Dopamine receptor (Rattus norvegicus). Description: Compound was tested for its effect on norepinephrine turnover in rat at dose of 10+/-250 mg/kg. It is filed as functional, organism-based. As to conditions: in the assay text read “64+/-250 mg/kg” for “10+/-250 mg/kg”. In outline: as §4
Assay [10] relates to Rattus norvegicus. Description: Compound was tested for its effect on Dopamine turnover in rat at dose of 64 mg/kg ip. The class given is functional. As to conditions: route intraperitoneal. Put shortly: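 Rats were given compound or vehicle ip 30 min before α-methyl-p-tyrosine (250 mg/kg ip) and killed 4 h later. Brain NE and DA were measured spectrofluorometrically, with at least five determinations per value, and expressed as % of vehicle-treated levels ± SEM.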

Assay [11] concerns Rattus norvegicus. Put plainly: Antagonized affect on the accumulation of the brain dopamine induced by butyrolactone (GBL) at 25 mg/kg after intraperitoneal administration. The class given is functional. Also on record: scale not given: the % may be the effect or the level left. Put shortly: as §2
For assay [12], the target named is T2, Serotonin 1 (5-HT1) receptor. Put plainly: Binding affinity against serotonin-1 receptor in rat brain using [3H]5-HT. It is filed as tissue-based. In outline: as §3
Assay [13] can be described thus: Inhibition of sidman avoidance in rats after peroral administration.

Sequence of Beta-2 adrenergic receptor (P10608 whole entry): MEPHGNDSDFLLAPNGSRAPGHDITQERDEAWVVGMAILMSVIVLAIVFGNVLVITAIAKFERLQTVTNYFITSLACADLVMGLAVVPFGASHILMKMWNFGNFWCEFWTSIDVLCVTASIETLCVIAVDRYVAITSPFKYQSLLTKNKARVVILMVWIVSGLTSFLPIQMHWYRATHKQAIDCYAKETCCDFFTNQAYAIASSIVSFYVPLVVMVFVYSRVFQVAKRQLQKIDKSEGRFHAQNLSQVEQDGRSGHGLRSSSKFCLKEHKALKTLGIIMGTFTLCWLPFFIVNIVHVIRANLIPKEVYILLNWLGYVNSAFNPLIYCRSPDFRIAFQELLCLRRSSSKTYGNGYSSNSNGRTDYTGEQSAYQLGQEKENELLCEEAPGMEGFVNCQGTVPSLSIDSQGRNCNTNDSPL
Sequence of Beta-1 adrenergic receptor (P18090 whole entry): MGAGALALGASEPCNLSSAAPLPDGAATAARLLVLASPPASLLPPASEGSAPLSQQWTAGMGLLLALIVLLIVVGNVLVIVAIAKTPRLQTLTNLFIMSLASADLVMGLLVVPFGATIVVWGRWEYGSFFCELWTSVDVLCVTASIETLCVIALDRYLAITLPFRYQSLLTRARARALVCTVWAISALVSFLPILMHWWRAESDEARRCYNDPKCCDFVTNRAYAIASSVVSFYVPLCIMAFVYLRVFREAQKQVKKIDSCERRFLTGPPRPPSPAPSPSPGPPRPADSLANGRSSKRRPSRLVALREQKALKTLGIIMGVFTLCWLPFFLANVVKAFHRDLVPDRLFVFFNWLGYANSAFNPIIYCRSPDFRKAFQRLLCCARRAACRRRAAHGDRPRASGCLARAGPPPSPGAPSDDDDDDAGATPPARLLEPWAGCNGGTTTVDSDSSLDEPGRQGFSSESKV

For the molecule `CCN(CC)CC(=O)Nc1c(C(=O)c2ccccc2F)c(C)nn1C`, the IC50 (in [1]; on Dopamine receptor [2]; in assay [4]) was > 10 µM in each case. The same molecule showed a Control in the assay on Rattus norvegicus [3] of 85.5%.

For `Cc1nn(C)c(NC(=O)CNCCCN2CCCCC2C)c1C(=O)c1ccccc1F` (stereo not drawn), the IC50 (in assay [5]; in assay [6]; on Dopamine receptor [8]; in assay [12]) was > 10 µM each time. Besides, the Control is 45.6% in [7], 53.7% in assay [9], 96.6% in the assay on Rattus norvegicus [10] and 91.2% in the assay on Rattus norvegicus [11]. Further, the 50% effect level in [13] (ED50) was put at a dose of 21.3 mg/kg.
